These results are taken from ChEMBL document CHEMBL1932934, “Cyclosulfamide-based derivatives as inhibitors of noroviruses” (Eur J Med Chem, 2012).

A value given as a limit tells only on which side of the number the result lay.

One series concerns Norovirus. The experiment in a line: Antiviral activity against Norovirus infected in human HG23 cells assessed as inhibition of viral replication after 24 hrs by quantitative RT-PCR analysis. The note with it: HG23, 24 h, read-out: ED50 (the source's name). In kind it is functional.
Series [1] in a line: Cytotoxicity against human HG23 cells after 48 hrs. The class given is cell-based. The note with it: read-out: TD50. In outline: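 Cytotoxicity in Norwalk virus replicon-harboring HG23 cells exposed to compound for 48 hr, measured with a commercial cell cytotoxicity assay kit. The median toxic dose (TD50) was calculated from the readout.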
A short description of series [2]: Therapeutic index, ratio of TD50 for human HG23 cells to ED50 for Norovirus infected in human HG23 cells. The class given is cell-based. The following applies: read-out: Ratio TD50/ED50. The essentials:
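Index computed as TD50 divided by ED50, both in NV replicon-harboring HG23 cells. TD50 came from a cytotoxicity assay kit after 48 hr of treatment.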

`CCCCS(=O)(=O)N1CCN(CCN2CCN(Cc3cccc(Oc4ccccc4)c3)S2(=O)=O)CC1`: the EC50 in the series with Norovirus was 3.4 µM. The CC50 at 48 h in series [1] was found to be 11.1 µM. Further, in series [2], the selectivity ratio is below 10.
On the same counts, the results for `CCN1CCN(C(=O)CN2CCN(Cc3cccc(Oc4ccccc4)c3)S2(=O)=O)CC1` are 5.5 µM, 120 µM and 24.
The corresponding values for `O=S(=O)(Cc1ccccc1)N1CCN(CCN2CCN(Cc3cccc(Oc4ccccc4)c3)S2(=O)=O)CC1` are 5.3 µM, 9.3 µM and below 10.
On the same counts, the results for `O=C(c1ccc(F)cc1)N1CCN(CCN2CCN(Cc3cccc(Oc4ccccc4)c3)S2(=O)=O)CC1` are 9.7 µM, 80.8 µM and below 10.
With `O=C(O)C1CCN(CCN2CCN(Cc3cccc(Oc4ccccc4)c3)S2(=O)=O)CC1`, the EC50 with Norovirus was 9.1 µM. Further, the CC50 at 48 h in series [1] came out at 210 µM.
In the case of `O=S1(=O)N(CCN2CCN(Cc3ccccc3)CC2)CCN1Cc1cccc(Oc2ccccc2)c1`, the EC50 with Norovirus worked out at 4.1 µM. Moreover, the CC50 at 48 h in series [1] amounted to 11.4 µM. In addition, the selectivity ratio in series [2] is below 10.
In the case of `O=S1(=O)N(CCN2CCOCC2)CCN1Cc1cccc(Oc2ccccc2)c1`, in the series with Norovirus, the EC50 was determined as 5.2 µM. Besides, the CC50 at 48 h in series [1] is 95.4 µM.
The corresponding values for `COC(=O)C1CCN(CCN2CCN(Cc3cccc(Oc4ccccc4)c3)S2(=O)=O)CC1` are 5.5 µM and 180 µM.
Take `O=S1(=O)N(CCN2CCNCC2)CCN1Cc1cccc(Oc2ccccc2)c1`: the EC50 with Norovirus was determined as 5.3 µM. For the same compound, the CC50 at 48 h in series [1] worked out at 14.6 µM. Moreover, the selectivity ratio in series [2] is below 10.
On the same counts, the results for `O=C(c1ccc(Cl)cc1)N1CCN(CCN2CCN(Cc3cccc(Oc4ccccc4)c3)S2(=O)=O)CC1` are 7.4 µM, 35.3 µM and below 10.
The corresponding values for `CCOC(=O)N1CCN(CCN2CCN(Cc3cccc(Oc4ccccc4)c3)S2(=O)=O)CC1` are 5.8 µM, 13.5 µM and below 10.
Turning to `O=C(O)C1CCN(C(=O)CN2CCN(Cc3cccc(Oc4ccccc4)c3)S2(=O)=O)CC1`, the EC50 in the series on Norovirus is above 10 µM. For the same compound, the CC50 at 48 h in series [1] was found to be 80.5 µM.
The corresponding values for `O=S1(=O)N(CCN2CCN(Cc3cccc(Oc4ccccc4)c3)S2(=O)=O)CCN1Cc1cccc(Oc2ccccc2)c1` are 1.5 µM and 8.5 µM.
As for `O=C(c1cccc(Oc2ccccc2)c1)N1CCN(CCN2CCN(Cc3cccc(Oc4ccccc4)c3)S2(=O)=O)CC1`, the EC50 in the series on Norovirus was determined as 6.2 µM. Also, the CC50 at 48 h in series [1] came out at 32.9 µM. Also, the selectivity ratio in series [2] is below 10.
Consider `O=S1(=O)N(CCN2CCN(CCN3CCN(Cc4cccc(Oc5ccccc5)c4)S3(=O)=O)CC2)CCN1Cc1cccc(Oc2ccccc2)c1`, for which the EC50 with Norovirus stood at 0.4 µM. In addition, the CC50 at 48 h in series [1] amounted to 5.1 µM.
Consider `COC(=O)C1CCN(C(=O)CN2CCN(Cc3cccc(Oc4ccccc4)c3)S2(=O)=O)CC1`, for which the EC50 in the series on Norovirus was determined as 4.2 µM. In addition, the CC50 at 48 h in series [1] amounted to 156 µM. For the same compound, the selectivity ratio in series [2] was found to be 39.
For the compound `O=S1(=O)N(CCN2CCCCC2)CCN1Cc1cccc(Oc2ccccc2)c1`, the EC50 with Norovirus worked out at 4.7 µM. The CC50 at 48 h in series [1] was 12.3 µM.
Take `CS(=O)(=O)N1CCN(CCN2CCN(Cc3cccc(Oc4ccccc4)c3)S2(=O)=O)CC1`: the EC50 in the series on Norovirus was 3.2 µM. Moreover, the CC50 at 48 h in series [1] turned out to be 12.2 µM. For the same compound, the selectivity ratio in series [2] is below 10.
